Tests used:
[1] = biological target: Mitogen-activated protein kinase kinase kinase kinase 5 (Homo sapiens) (UniProt Q9Y4K4); assay: Competitive binding affinity to MAP4K5 (unknown origin) at 10 uM in presence of ATP relative to control
Outline: (§1)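 In vitro ATP-site competition binding assay, part of profiling against a diverse panel of 128 kinases. Each compound was tested at a single concentration of 10 µM. Kinome selectivity was summarized as S15 selectivity scores.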

[2] = biological target: Calcium/calmodulin-dependent protein kinase kinase 2 (Homo sapiens) (UniProt Q96RR4); assay: Competitive binding affinity to CAMKK2 (unknown origin) at 10 uM in presence of ATP relative to control
Chain of Calcium/calmodulin-dependent protein kinase kinase 2 (Homo sapiens) (Q96RR4 2-588 limits assumed): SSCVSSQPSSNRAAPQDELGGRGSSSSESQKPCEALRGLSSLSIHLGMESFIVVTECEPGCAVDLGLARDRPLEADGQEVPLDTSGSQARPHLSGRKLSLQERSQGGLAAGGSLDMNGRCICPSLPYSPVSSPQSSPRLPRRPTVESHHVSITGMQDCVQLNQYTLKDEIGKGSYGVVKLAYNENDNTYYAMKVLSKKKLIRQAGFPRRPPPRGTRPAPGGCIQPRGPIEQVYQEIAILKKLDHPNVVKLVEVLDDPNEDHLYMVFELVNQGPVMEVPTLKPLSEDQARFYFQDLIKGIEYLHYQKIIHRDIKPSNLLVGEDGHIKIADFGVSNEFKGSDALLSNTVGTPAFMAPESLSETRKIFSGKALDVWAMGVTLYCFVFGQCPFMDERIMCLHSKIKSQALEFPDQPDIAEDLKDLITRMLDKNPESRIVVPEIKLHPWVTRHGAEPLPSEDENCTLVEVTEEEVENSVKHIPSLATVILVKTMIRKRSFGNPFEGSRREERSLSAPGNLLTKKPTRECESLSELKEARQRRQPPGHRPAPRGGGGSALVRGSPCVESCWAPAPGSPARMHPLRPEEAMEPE

[3] = biological target: Calcium/calmodulin-dependent protein kinase type II subunit alpha (Homo sapiens) (UniProt Q9UQM7); assay: Competitive binding affinity to CAMK2A (unknown origin) at 10 uM in presence of ATP relative to control
[4] = biological target: Serine/threonine-protein kinase pim-2 (Homo sapiens) (UniProt Q9P1W9); assay: Competitive binding affinity to PIM2 (unknown origin) at 10 uM in presence of ATP relative to control
Chain of Serine/threonine-protein kinase pim-2 (Homo sapiens) (Q9P1W9 whole entry, looked up): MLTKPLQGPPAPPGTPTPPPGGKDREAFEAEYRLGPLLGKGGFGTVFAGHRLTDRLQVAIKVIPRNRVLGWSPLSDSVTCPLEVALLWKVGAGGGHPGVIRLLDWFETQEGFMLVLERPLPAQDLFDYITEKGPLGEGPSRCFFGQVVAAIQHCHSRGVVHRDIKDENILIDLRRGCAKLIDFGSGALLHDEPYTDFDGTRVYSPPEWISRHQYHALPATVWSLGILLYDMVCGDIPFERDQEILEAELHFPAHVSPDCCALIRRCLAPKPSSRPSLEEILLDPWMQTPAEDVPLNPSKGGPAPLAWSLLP
Outline: (§2)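 In vitro ATP-site competition binding assay across a diverse panel of 128 kinases, with each compound tested at a single concentration. Kinase binding is expressed relative to control.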

[5] = biological target: Serine/threonine-protein kinase 16 (Homo sapiens, UniProt O75716); assay: Competitive binding affinity to STK16 (unknown origin) at 10 uM in presence of ATP relative to control
Outline: (§3)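 In vitro ATP-site competition binding assay across a diverse panel of 128 kinases, with compound tested at a single concentration. Kinase selectivity scores (S15) were calculated from the panel profiles.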

[6] = biological target: Receptor tyrosine-protein kinase erbB-4 (Homo sapiens) (UniProt Q15303); assay: Competitive binding affinity to ERBB4 (unknown origin) at 10 uM in presence of ATP relative to control; outline: as §1
[7] = biological target: Dual specificity protein kinase CLK2 (Homo sapiens) (UniProt P49760); assay: Competitive binding affinity to CLK2 (unknown origin) at 10 uM in presence of ATP relative to control; outline: as §2
Chain of Dual specificity protein kinase CLK2 (Homo sapiens) (P49760 whole entry, looked up): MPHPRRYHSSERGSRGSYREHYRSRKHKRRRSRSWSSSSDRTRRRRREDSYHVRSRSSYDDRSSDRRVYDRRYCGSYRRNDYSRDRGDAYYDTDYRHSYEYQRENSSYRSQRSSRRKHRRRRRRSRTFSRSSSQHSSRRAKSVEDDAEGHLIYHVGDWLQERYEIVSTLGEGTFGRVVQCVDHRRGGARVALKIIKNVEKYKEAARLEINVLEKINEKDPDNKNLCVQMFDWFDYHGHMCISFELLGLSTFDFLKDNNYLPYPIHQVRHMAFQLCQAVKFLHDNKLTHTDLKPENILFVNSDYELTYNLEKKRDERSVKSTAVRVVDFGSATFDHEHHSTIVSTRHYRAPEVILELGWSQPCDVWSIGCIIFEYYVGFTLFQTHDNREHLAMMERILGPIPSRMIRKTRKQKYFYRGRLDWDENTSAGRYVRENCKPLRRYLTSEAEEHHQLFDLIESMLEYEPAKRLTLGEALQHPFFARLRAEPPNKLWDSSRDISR

[8] = biological target: Proto-oncogene tyrosine-protein kinase ROS (Homo sapiens) (UniProt P08922); assay: Competitive binding affinity to ROS1 (unknown origin) at 10 uM in presence of ATP relative to control; outline: as §3
Chain of Proto-oncogene tyrosine-protein kinase ROS (Homo sapiens) (P08922 whole entry): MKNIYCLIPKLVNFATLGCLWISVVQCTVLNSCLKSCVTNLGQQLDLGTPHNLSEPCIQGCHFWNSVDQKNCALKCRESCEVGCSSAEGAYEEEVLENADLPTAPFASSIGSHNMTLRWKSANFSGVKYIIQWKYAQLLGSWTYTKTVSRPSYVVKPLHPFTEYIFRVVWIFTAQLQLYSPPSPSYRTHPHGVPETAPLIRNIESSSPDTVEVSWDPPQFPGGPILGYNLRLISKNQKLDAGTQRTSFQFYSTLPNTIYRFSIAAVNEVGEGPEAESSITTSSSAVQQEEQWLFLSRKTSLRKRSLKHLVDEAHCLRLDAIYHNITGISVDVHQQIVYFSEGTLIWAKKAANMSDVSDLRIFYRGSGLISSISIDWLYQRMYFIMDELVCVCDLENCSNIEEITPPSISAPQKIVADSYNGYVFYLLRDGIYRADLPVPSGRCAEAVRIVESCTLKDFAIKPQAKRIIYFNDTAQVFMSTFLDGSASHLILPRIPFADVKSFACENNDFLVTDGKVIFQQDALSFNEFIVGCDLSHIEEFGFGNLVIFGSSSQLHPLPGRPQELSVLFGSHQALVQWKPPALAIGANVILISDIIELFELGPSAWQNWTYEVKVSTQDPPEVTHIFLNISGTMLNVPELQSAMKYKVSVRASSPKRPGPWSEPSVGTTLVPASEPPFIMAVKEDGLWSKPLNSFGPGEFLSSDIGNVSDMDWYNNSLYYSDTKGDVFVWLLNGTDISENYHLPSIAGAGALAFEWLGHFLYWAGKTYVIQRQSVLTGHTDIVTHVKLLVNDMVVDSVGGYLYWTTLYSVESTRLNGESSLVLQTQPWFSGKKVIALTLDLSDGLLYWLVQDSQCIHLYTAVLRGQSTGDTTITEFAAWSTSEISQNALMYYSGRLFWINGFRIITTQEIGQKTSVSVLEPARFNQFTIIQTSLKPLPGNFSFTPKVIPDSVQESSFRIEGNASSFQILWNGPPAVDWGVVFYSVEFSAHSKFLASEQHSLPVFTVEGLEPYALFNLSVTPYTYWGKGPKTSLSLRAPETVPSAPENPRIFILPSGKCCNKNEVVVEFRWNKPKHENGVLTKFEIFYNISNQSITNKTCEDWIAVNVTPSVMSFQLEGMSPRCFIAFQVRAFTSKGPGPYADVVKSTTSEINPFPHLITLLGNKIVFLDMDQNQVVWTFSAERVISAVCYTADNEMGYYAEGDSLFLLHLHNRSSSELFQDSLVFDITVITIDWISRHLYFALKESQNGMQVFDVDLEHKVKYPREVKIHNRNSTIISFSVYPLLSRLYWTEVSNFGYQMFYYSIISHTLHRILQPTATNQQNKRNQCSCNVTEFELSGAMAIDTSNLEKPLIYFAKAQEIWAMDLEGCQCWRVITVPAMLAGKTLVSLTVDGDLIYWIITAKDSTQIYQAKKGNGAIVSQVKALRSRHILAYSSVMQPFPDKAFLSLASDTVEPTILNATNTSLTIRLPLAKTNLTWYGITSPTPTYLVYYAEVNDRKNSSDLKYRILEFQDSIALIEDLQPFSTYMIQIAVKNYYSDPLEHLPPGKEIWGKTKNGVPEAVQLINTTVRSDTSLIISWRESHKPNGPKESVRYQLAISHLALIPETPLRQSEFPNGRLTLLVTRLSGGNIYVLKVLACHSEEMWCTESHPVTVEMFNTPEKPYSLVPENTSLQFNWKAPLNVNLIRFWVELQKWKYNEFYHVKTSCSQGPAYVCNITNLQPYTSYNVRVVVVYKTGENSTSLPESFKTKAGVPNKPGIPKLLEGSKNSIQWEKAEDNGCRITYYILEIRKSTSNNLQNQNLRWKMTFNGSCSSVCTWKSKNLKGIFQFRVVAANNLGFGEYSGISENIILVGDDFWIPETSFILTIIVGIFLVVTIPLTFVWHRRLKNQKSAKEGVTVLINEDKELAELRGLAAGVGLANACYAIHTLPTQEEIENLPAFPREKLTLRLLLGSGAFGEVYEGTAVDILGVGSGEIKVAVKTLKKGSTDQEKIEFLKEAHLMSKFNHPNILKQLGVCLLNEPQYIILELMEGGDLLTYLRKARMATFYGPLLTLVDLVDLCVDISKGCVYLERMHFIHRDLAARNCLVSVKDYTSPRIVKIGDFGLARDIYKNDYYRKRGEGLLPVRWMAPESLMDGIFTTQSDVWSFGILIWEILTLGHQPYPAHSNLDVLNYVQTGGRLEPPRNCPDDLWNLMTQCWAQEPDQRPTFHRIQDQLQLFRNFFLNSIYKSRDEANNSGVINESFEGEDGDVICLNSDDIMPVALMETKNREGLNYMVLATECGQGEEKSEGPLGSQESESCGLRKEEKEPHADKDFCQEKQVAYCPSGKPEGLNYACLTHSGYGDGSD

[9] = biological target: Epidermal growth factor receptor (Homo sapiens) (UniProt P00533); assay: Competitive binding affinity to EGFR (unknown origin) at 10 uM in presence of ATP relative to control
[10] = biological target: Tyrosine-protein kinase Fyn (Homo sapiens) (UniProt P06241); assay: Competitive binding affinity to FYN (unknown origin) at 10 uM in presence of ATP relative to control; outline: as §1
[11] = biological target: Proto-oncogene tyrosine-protein kinase Src (Homo sapiens) (UniProt P12931); assay: Competitive binding affinity to SRC (unknown origin) at 10 uM in presence of ATP relative to control; outline: as §3
[12] = biological target: Fibroblast growth factor receptor 3 (Homo sapiens) (UniProt P22607); assay: Competitive binding affinity to FGFR3 (unknown origin) at 10 uM in presence of ATP relative to control; outline: as §1
[13] = biological target: Casein kinase I isoform epsilon (Homo sapiens) (UniProt P49674); assay: Competitive binding affinity to CSNK1E (unknown origin) at 10 uM in presence of ATP relative to control
Chain of Casein kinase I isoform epsilon (Homo sapiens) (P49674 whole entry, looked up, canonical isoform): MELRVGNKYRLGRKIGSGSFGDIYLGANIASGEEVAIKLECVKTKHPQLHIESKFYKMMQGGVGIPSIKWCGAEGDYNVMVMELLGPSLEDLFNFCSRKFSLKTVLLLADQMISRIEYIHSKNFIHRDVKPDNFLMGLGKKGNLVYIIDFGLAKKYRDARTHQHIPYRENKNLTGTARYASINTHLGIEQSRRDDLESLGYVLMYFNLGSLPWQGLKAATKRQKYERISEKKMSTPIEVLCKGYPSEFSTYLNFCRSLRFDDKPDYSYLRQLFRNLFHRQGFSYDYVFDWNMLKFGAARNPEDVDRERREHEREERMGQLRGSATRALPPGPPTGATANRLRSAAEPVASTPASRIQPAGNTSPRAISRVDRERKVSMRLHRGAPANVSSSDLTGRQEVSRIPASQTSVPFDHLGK

[14] = biological target: Ephrin type-A receptor 5 (Homo sapiens) (UniProt P54756); assay: Competitive binding affinity to EPHA5 (unknown origin) at 10 uM in presence of ATP relative to control; outline: as §1
[15] = biological target: Ephrin type-A receptor 2 (Homo sapiens) (UniProt P29317); assay: Competitive binding affinity to EPHA2 (unknown origin) at 10 uM in presence of ATP relative to control; outline: as §1
[16] = biological target: Fibroblast growth factor receptor 1 (Homo sapiens) (UniProt P11362); assay: Competitive binding affinity to FGFR1 (unknown origin) at 10 uM in presence of ATP relative to control; outline: as §1
[17] = biological target: Leukocyte tyrosine kinase receptor (Homo sapiens) (UniProt P29376); assay: Competitive binding affinity to LTK (unknown origin) at 10 uM in presence of ATP relative to control; outline: as §1
[18] = biological target: Ephrin type-A receptor 7 (Homo sapiens) (UniProt Q15375); assay: Competitive binding affinity to EPHA7 (unknown origin) at 10 uM in presence of ATP relative to control; outline: as §1

Chain of Mitogen-activated protein kinase kinase kinase kinase 5 (Homo sapiens) (Q9Y4K4 whole entry, looked up): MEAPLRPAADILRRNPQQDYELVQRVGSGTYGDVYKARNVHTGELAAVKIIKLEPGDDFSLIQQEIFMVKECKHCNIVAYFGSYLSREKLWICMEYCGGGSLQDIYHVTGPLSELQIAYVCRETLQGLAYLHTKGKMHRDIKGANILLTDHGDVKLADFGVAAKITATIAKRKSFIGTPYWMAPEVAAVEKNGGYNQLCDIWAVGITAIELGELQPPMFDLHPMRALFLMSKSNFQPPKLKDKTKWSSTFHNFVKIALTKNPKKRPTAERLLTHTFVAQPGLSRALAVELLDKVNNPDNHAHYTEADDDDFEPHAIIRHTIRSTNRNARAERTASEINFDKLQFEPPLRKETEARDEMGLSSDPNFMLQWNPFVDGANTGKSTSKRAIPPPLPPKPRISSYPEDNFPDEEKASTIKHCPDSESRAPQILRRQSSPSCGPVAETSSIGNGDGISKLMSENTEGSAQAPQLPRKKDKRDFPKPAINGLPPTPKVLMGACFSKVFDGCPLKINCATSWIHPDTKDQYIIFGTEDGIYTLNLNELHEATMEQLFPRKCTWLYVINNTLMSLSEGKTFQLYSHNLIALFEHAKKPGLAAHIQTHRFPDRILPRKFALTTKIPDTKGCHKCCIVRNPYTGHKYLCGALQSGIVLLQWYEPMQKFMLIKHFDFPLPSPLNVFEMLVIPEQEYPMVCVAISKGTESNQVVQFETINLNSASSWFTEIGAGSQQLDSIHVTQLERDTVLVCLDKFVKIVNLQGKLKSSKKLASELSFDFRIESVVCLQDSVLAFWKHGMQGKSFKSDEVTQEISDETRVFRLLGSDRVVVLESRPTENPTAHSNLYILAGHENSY

inhibition [1] [%]	inhibition [2] [%]	inhibition [3] [%]	inhibition [4] [%]	inhibition [5] [%]	inhibition [6] [%]	inhibition [7] [%]	inhibition [8] [%]	inhibition [9] [%]	inhibition [10] [%]	inhibition [11] [%]	inhibition [12] [%]	inhibition [13] [%]	inhibition [14] [%]	inhibition [15] [%]	inhibition [16] [%]	inhibition [17] [%]	inhibition [18] [%]	Compound
< 50	65	94	99	81	< 50	99	< 50	< 50	< 50	< 50	< 50	94	< 50	< 50	< 50	< 50	< 50	O[C@H]1CC[C@H](Nc2nccc(-n3ncc4ccccc43)n2)CC1
< 50	< 50	89	86	< 50	< 50	97	< 50	< 50	< 50	< 50	< 50	85	< 50	< 50	< 50	< 50	< 50	O[C@H]1CC[C@H](Nc2nccc(-n3ccc4ccccc43)n2)CC1
				> 85														CS(=O)(=O)CCCOc1cccc2c1ccn2-c1ccnc(N[C@H]2CC[C@H](C(=O)N3CCC(O)CC3)CC2)n1
< 50	86	84	99	83	< 50	100	< 50	< 50	80	< 50	< 50	100	< 50	< 50	< 50	< 50	< 50	N[C@H]1CC[C@H](Nc2nccc(-n3nnc4ccccc43)n2)CC1
< 50	75	< 50	78	93	< 50	94	< 50	< 50	81	< 50	< 50	95	< 50	< 50	< 50	< 50	< 50	O=C([C@H]1CC[C@H](Nc2nccc(-n3nnc4ccccc43)n2)CC1)N1CCOCC1
99	84	94	100	100	< 50	95	< 50	< 50	77	78	74	100	< 50	< 50	80	100	95	O[C@H]1CC[C@H](Nc2nccc(-c3n[nH]c4ccccc34)n2)CC1
< 50	72	88	98	< 50	< 50	99	< 50	< 50	< 50	< 50	< 50	100	< 50	< 50	< 50	< 50	< 50	O[C@H]1CC[C@H](Nc2nccc(-n3nnc4ccccc43)n2)CC1
